Here are results for two compounds from paper PMC3018560 (Antiviral research, 2010).

Data set [1] concerns DENV (serotype 2, TSV01 strain). Kind of data set: Dengue viremia model in AG129 mouse, plasma virus titer by plaque assay. Type of data set: in vivo. As to conditions: AG129 mice. The gist of the method: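 AG129 mice (lacking type I and type II interferon receptors), 7 to 8 weeks old, 6 per dosing group, challenged i.p. with 5×10^6 pfu/mouse. Ribavirin dosed once daily and imino sugars twice daily at 12 hr intervals for 3 consecutive days post-infection; PBS to controls. Plasma virus titer by plaque assay on blood drawn day 3. Reported as average and standard deviation; student t test versus PBS control.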

The conditions of data set [2]: human; ref Lindahl et al., 2005; cited from earlier work.
For another data set, the system named is HIV. As to conditions: anti-HIV agent, patients; ref Fischl et al., 1994; cited from earlier work.
For data set [3] the following is noted: mouse; ref Alonzi et al., 2008; cited from earlier work.

For the compound `NC(=O)c1ncn([C@@H]2O[C@H](CO)[C@@H](O)[C@H]2O)n1` [ribavirin], the “Effect on viremia of dose increase” value in data set [1] (ribavirin dose raised from 40mg/kg to 80mg/kg) is “did not improve its antiviral effect”. Also, the Effect on viremia entry in data set [1] (ribavirin oral 40mg/kg once daily alone, 3 days (Fig. 5A)) is on record as “did not reduce viremia”. The Systematic concentration in data set [2] is listed as ~ 15 μM.

With `CCCCN1C[C@H](O)[C@@H](O)[C@H](O)[C@H]1CO` [NBDNJ], in the data set with HIV, the “Antiviral efficacy in phase II clinical trial” value is “did not demonstrate any antiviral efficacy”. The T1/2 in data set [3] was 1.34 h.
